Measured values collected from several papers.
Lines come from different studies, so protocols differ.
Effect on: metabolic stability
Host: rat
Sample: liver microsomes

SMILES	setting	half-life [min]
COc1cnccc1Cn1nc(-c2ccc(CO)o2)c2ccccc21	1 µM, pH 7.4	7
N#Cc1ccc(C[C@H](Nc2c(Nc3ccc(Br)cc3)c(=O)c2=O)C(=O)N2CCc3ccccc32)cc1	10 µM, pH 7.4	38
O=C1c2ccccc2C(=O)N1CCCN1CCN(C(c2ccc(F)cc2)c2ccc(F)cc2)CC1	100 ng/mL	3.9
N#Cc1ccc(C[C@H](Nc2nnc(-c3ccc(F)cc3)s2)C(=O)N2CCc3ccccc32)cc1	10 µM, pH 7.4	19.3
O=C1CCC(N2Cc3cc(C4CCN(Cc5ccccc5)CC4)ccc3C2=O)C(=O)N1 (stereo not shown)	1 µM	> 60
N#Cc1ccc(C[C@H](Nc2nnc(-c3cccc(F)c3)s2)C(=O)N2CCc3ccccc32)cc1	10 µM, pH 7.4	47
COc1ncccc1Cn1nc(-c2ccc(CO)o2)c2ccccc21	1 µM, pH 7.4	6
C=CCn1c(=O)c2cnc(Nc3ccc(N4CCN(C)CC4)cc3)nc2n1-c1ccc2c(n1)[C@@](O)(CC)CC2		79
Cc1[nH]c(C)c(S(=O)(=O)Nc2ccc(C(F)(F)F)c(Cl)c2)c1C(=O)N1CCC(F)(F)C1		8
NCc1ccc(-c2nn(Cc3ccccc3)c3ccccc23)o1	1 µM, pH 7.4	> 30
N#Cc1ccc(C[C@H](Nc2nnc(-c3ccc(Br)cc3)s2)C(=O)N2CCc3ccccc32)cc1	10 µM, pH 7.4	15
Cc1[nH]c(C)c(S(=O)(=O)Nc2ccc(C(F)(F)F)c(Cl)c2Cl)c1C(=O)N1CCC(F)(F)C1		32
OCc1ccc(-c2nn(Cc3ccccn3)c3cccnc23)o1	1 µM, pH 7.4	> 30
